CHRM4 PAM: human M4 muscarinic receptor positive allosteric modulators, primary screen, CHO-K1 cells, Fluo-8 calcium fluorescence; CHO-K1 hM4/Gqi5, ACh EC20; 0% = ACh EC20, 100% = maximal ACh; activation, % at 3 µM; 0.4% of 360,000 active;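 active = activation above its plate's cutoff, the mean activation of sample wells plus 3 SD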
CHRM5 agonist: human M5 muscarinic receptor agonists, primary screen, CHO-K1 cells, Fluo-8 calcium fluorescence; Muscarinic acetylcholine receptor M5 (Homo sapiens), P08912; CHO-K1 hM5 cells; 0% DMSO wells, 100% maximal acetylcholine response; activation, % at 3 µM; 0.19% of 360,000 active;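 active = activation above the run's mean over test compounds plus 3 SD, cut at about 23% in these data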;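 also: signal is peak over basal fluorescence ratio across the kinetic read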
Target sequence (P08912 whole entry, looked up): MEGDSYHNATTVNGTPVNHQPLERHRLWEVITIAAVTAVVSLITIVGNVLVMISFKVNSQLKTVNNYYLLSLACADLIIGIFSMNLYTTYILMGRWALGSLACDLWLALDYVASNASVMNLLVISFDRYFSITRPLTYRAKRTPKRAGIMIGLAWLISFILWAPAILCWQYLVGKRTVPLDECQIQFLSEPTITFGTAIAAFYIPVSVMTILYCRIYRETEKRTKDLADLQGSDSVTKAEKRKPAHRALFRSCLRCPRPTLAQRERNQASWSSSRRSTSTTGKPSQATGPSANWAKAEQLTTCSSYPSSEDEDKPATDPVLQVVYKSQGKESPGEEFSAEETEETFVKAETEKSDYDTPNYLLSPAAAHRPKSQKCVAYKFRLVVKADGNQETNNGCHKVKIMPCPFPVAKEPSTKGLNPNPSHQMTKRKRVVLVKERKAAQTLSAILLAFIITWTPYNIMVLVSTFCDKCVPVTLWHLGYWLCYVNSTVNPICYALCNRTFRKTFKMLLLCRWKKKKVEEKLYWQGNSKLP
M4 ag: human M4 muscarinic receptor agonists, primary screen, CHO-K1 cells, Fluo-8 calcium fluorescence; CHO-K1 hM4/Gqi5; vehicle 0%, full acetylcholine response 100%; activation, % at 3 µM; 0.14% of 360,000 active;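 active = activation above the run mean over all test wells plus 3 SD, cut at about 32% in these data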;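 also: peak over basal fluorescence ratio per well then scaled between controls; 0% = DMSO wells and 100% = acetylcholine at EC100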
M4 antag: human M4 muscarinic receptor antagonists, primary screen, CHO cells, Fluo-8 calcium fluorescence | CHO-hM4 cells, ACh EC80 | Muscarinic acetylcholine receptor M4 (Homo sapiens), P08173 | AID 624125, 2012 | inhibition, % at 3 µM | 0.73% of 360,000 active;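 active = inhibition above its plate's cutoff, the mean inhibition of sample wells plus 3 SD, cut at about 27% in these data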;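 also: 0% = acetylcholine EC80 with DMSO and 100% = DMSO without agonist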
CHRM5 PAM: human M5 muscarinic receptor positive allosteric modulators, primary screen, CHO-K1 cells, Fluo-8 calcium fluorescence. 0.3% of 360,000 active. CHO-K1 hM5, ACh EC20 PAM; 0% = ACh EC20, 100% = ACh EC100. activation, % at 3 µM. Muscarinic acetylcholine receptor M5 (Homo sapiens), P08912;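 active = activation above the run cutoff, the mean activation of all test compounds plus 3 SD, cut at about 18% in these data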
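Assay system – human M5 receptor in CHO-K1 cells · Read-out – % activation, ACh-normalized · Technique – Fluo-8 calcium fluorescence · Dosing – single-point, 3 µM nominal · Incubation – Fluo-8 loading 80 min at 37 °C plus 30 min room temperature · Repeats – singlicate, one well per test compound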
M5 antag: human M5 muscarinic receptor antagonists, primary screen, CHO cells, Fluo-8 calcium fluorescence | inhibition, % at 3 µM | CHO-hM5 cells, ACh EC80 | Muscarinic acetylcholine receptor M5 (Homo sapiens), P08912 | 0.59% of 360,000 active;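 active = inhibition above a per-plate cutoff, the mean of that plate's test compounds plus 3 SD, cut at about 27% in these data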;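 also: 0% = acetylcholine EC80 with DMSO and 100% = DMSO without agonist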
* = called active by the depositor. The list is not random: actives were taken first. Their share in the collection is about 1.9%.

SMILES	CHRM4 PAM	CHRM5 agonist	M4 ag	M4 antag	CHRM5 PAM	M5 antag
O=c1[nH]c(C2CCN(S(=O)(=O)c3ccc4c(c3)OCCO4)CC2)nc2c1nnn2Cc1cccc(F)c1	-23	-4	1	79*	1	9
CCCCCNC(=O)C(CCc1ccccc1)n1c(=O)c(-c2ccccc2)nc2ccccc21 (stereo not drawn)	-15	2	23	31*	2	3
NC(=O)c1ccc(NC(=O)COC(=O)CNC(=O)c2sc3ccccc3c2Cl)cc1	1	-2	4	-13	11	-4
COCCNC(=S)N(C)[C@H]1C[C@H]2c3cc(N4CCN(C)CC4)ccc3CCN2C(=O)[C@H]1[C@H](C)O	-3	1	0	-5	-4	4
COc1ccc(C(O)(CCc2ccccc2)CCN2CCCCC2)cc1 (stereo not drawn)	-14	-11	2	1	-15	16
Cc1ccc(NC(=O)C2(C)CCN2Cc2csc3ccccc23)cc1 (stereo not drawn)	-14	-4	-1	46*	-18	7
COc1ccc2nc(S(=O)Cc3ncc(C)c(OC)c3C)[nH]c2c1 (stereo not drawn)	-16	0	1	42*	-5	5
CCOc1ccccc1NC(=O)COC(=O)Cc1cccs1	-15	-2	-3	100*	6	-13
Cc1ccc(-n2c(C)cc(=O)cc2C)cc1[N+](=O)[O-]	-8	-3	1	-1	4	8
CS(=O)(=O)Nc1ccccc1C(=O)NCc1ccccc1Cl	4	-4	2	-2	9	6
CC(C)OC(=O)c1c(NC(=O)CCC(=O)O)sc2c1CCCCC2	21*	-2	1	16	16	-1
O=C(CSc1nnnn1C1CC2CCC1C2)Nc1ccnc2ccccc12 (stereo not drawn)	-16	10	15	25	-16	32*
CC1(C)CC(=O)C(=Cc2cn(CCC#N)nc2-c2ccc(Cl)cc2)C(=O)C1	20*	-4	1	-6	4	-5
Fc1ccc(NC(=S)NC2CCN(Cc3ccccc3)CC2)cc1	-9	-2	6	1	-5	-2
CCC1CCCCN1CCCNC(=O)CSc1nc2nc(C)c(Cc3ccc(C)cc3)c(C)n2n1 (stereo not drawn)	-14	-8	1	26*	-9	8
Cc1ccccc1NC(=O)CCC(=O)N/N=C/c1ccc(F)cc1	25*	-3	4	-15	5	4
COc1cccc(CNC(=O)Cn2nc(C)c([N+](=O)[O-])c2C)c1	5	1	0	-20	21*	-8
COCCN(C(=O)COC(=O)c1cccnc1SC)c1c(N)n(Cc2ccccc2)c(=O)[nH]c1=O	22*	3	1	-13	1	4
CCOC(=O)C1=CCN(S(=O)(=O)c2ccccc2F)C1c1cccc(Cl)c1 (stereo not drawn)	-11	-7	-1	0	-6	-3
CC(=O)C(=Cc1ccc(Cl)cc1)C(=O)c1ccccc1	-13	-7	2	24	22*	2
CCOC(=O)C1(C)CCCN(C(=O)c2cc(OC)c(OC)c(OC)c2)C1 (stereo not drawn)	4	0	1	-13	-5	3
CC(=O)c1ccc(N2CCN(S(=O)(=O)c3ccc4c5c3CC(=O)N5CC(C)S4)CC2)cc1 (stereo not drawn)	-6	1	13	-15	7	-12
Cc1cccc(OCCC(=O)OCC(=O)Nc2c(C)nn(-c3ccccc3)c2C)c1	-1	4	23	-13	-20	10
CC(=O)COc1cccc2ccc(/C=C/c3ccc(Br)s3)nc12	-4	8	6	-24	23*	-10
Cc1nc(C)c(-c2csc(Nc3ccccn3)n2)s1	-2	5	3	-4	-5	10
SMILES	CHRM4 PAM	CHRM5 agonist	M4 ag	M4 antag	CHRM5 PAM	M5 antag
COc1ccc2[nH]c3c(c2c1)CCN1C(=O)C(CC(=O)NCc2ccco2)C[C@H](C(=O)N2CCCCC2)[C@@]31CCc1ccccc1 (stereo partly drawn)	-2	1	0	-2	-4	9
Cc1cc(C(=O)CSc2nc3ccc(Cl)cc3[nH]2)c(C)n1CC1CCCO1 (stereo not drawn)	-12	4	12	31*	-18	19
CCCCn1c(NCCN(C)C)nc2c1c(=O)[nH]c(=O)n2C	12	-7	1	-4	22*	-3
CN(C)/C=N/N(C)c1ncccc1[N+](=O)[O-]	-11	-4	-1	-33	3	7
O=C(O)C1C2OC(C(Br)C2Br)C1C(=O)O (stereo not drawn)	5	4	1	3	4	1
COC(=O)C1=CN(Cc2cccs2)C=C(C(=O)OC)C1c1cccc(Cl)c1	-7	-10	-1	8	-21	9
O=S(=O)(C/C(=C/CO)S(=O)(=O)c1ccccc1)c1ccccc1	1	0	0	30*	2	3
COC(=O)c1ccc(C2SCC(=O)N2Cc2ccccc2)cc1 (stereo not drawn)	-10	-1	8	3	-5	4
CC(C)C(=O)Nc1ccc(N2CCCC2)cc1	-13	-2	0	30*	1	1
CCN(CC)c1ccc(NC(=O)c2ccc(S(=O)(=O)N3CCOCC3)cc2)cc1	-1	1	1	-11	-2	-4
C#CCOCCOCCOCCNc1nc(N2CCN(C(=O)CCCCCCCCCCNC(=O)[C@H]([C@@H](C)CC)n3cc(CCCCN=C(N)N)nn3)CC2)nc(N2CCN(C(=O)CCCCCCCCCCNC(=O)[C@H](CO)n3cc(CCCCCN)nn3)CC2)n1	-13	-7	1	34*	-10	23
O=S(=O)(Nc1nc2ccccc2nc1NCCO)c1cccc(Cl)c1	-14	-4	-2	29*	-3	-4
COc1cccc(-c2ccc(=O)n(CC(=O)Nc3ccc(C(=O)N4CCCC4)cc3)n2)c1	9	-6	-1	-4	19*	-1
CCCCCN(C(=O)CCC(=O)OCC(=O)N1CCCCC1C)c1c(N)n(CCCC)c(=O)[nH]c1=O (stereo not drawn)	-5	-2	1	7	1	2
COc1ccccc1N(C)S(=O)(=O)c1ccc(C(=O)N(C)Cc2ccc(OC(F)F)cc2)cc1	-15	1	24	18	-35	22
C#Cc1ccc(CN2CCC(C(=O)Nc3ccc(Oc4ccccc4)nc3)CC2)cc1	-6	-1	12	-3	-5	5
Cc1cccc(C(=O)NC(=S)NNC(=O)c2ccc(Cl)cc2)c1	-17	90*	132*	40*	-21	30*
